This passage reports Activity, inhibition and IC50 results from ChEMBL document CHEMBL4834402, “Discovery of TAK-981, a First-in-Class Inhibitor of SUMO-Activating Enzyme for the Treatment of Cancer” (J Med Chem, 2021).

Experiment [1] deals with HCT-116. The experiment is described as follows: Antitumor activity against human HCT-116 cells xenografted in Ncr/nude mouse assessed as tumor growth inhibition at 50 mg/kg, sc administered once daily for 21 days and measured twice weekly. Conditions: time 21.0 day. It counts as functional, organism-based. An outline of the steps: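 Female Ncr/nude mice carrying HCT-116 tumors (~200 mm3) were randomized, n = 8/group, with treatment from Day 1. Schedules were QD x21 (Days 1–21) or QD x3/week (three consecutive dosing days, four off). Tumor volume was measured twice weekly.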

Experiment [2] concerns the target T1, SUMO-activating enzyme (Homo sapiens) (UniProt Q9UBE0+Q9UBT2). The experiment is described as follows: Inhibition of SAE in human HCT116 cells xenografted in NCr nude mouse assessed as reduction in SUMO2/3 protein conjugates at 50 mg/kg, iv and measured up to 16 hrs by immunohistochemistry analysis. The experiment is classed as organism-based. As to conditions: HCT-116. The method in brief:
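HCT-116 tumors in female Ncr nude mice, n = 3 per time point, after a single IV dose at t = 0. SUMO2/3 conjugation in tumors measured by IHC at 2, 4, 8 and 16 h. Read-out is nuclei staining positive for SUMO2/3 conjugates over total nuclei, normalized to vehicle-treated animals (time = 0 h), expressed as percent inhibition.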

Experiment [3] addresses T1, SUMO-activating enzyme (Homo sapiens). The experiment is described as follows: Inhibition of SAE in human HCT116 cells xenografted in NCr nude mouse assessed as improvement in SUMO-inhibitor adduct durability at 50 mg/kg, iv and measured up to 16 hrs by mass spectrometry. It counts as organism-based. As to conditions: HCT-116. The method in brief:
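Single IV dose at t = 0 to female Ncr nude mice bearing HCT-116 tumors, n = 3 per time point. Tumors harvested 2, 4, 8 and 16 h post-injection. Read-out is the adduct/SAE ratio: quantity of SUMO-compound adduct over quantity of total SAE enzyme, both measured by mass spectrometry. Values are averaged per time point.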

Experiment [4] has as its system OCI-Ly10. The experiment in a line: Antitumor activity against human OCI-Ly10 cells xenografted in CB17 SCID mouse assessed as tumor growth inhibition at 50 mg/kg, sc mg/kg administered once daily for 21 days and measured twice weekly. The experiment is classed as functional, organism-based. As to conditions: time 21.0 day. An outline of the steps:
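Female CB17 SCID mice carrying OCI-Ly10 tumors (~200 mm3) were randomized, n = 8/group, with treatment from Day 1. Schedules were QD x21 (Days 1–21) or QD x3/week (three consecutive dosing days, four off). Tumor volume was measured twice weekly.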

Experiment [5] has as its target T2, NEDD8 activating enzyme (Homo sapiens, UniProt Q8TBC4).
T2 sequence (Q8TBC4 whole entry): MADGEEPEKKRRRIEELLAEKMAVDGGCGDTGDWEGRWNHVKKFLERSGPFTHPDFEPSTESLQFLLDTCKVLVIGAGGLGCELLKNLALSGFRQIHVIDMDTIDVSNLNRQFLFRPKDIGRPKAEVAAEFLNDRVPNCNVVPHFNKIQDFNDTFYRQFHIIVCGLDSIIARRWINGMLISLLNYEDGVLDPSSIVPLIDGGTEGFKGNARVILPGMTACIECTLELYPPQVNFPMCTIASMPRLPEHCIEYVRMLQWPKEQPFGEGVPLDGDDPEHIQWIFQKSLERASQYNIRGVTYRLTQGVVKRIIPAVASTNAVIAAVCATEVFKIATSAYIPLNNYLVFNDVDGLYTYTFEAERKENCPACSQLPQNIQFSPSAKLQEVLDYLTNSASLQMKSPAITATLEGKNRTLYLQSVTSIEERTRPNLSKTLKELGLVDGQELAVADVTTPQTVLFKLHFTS
T2 sequence (Q13564 whole entry): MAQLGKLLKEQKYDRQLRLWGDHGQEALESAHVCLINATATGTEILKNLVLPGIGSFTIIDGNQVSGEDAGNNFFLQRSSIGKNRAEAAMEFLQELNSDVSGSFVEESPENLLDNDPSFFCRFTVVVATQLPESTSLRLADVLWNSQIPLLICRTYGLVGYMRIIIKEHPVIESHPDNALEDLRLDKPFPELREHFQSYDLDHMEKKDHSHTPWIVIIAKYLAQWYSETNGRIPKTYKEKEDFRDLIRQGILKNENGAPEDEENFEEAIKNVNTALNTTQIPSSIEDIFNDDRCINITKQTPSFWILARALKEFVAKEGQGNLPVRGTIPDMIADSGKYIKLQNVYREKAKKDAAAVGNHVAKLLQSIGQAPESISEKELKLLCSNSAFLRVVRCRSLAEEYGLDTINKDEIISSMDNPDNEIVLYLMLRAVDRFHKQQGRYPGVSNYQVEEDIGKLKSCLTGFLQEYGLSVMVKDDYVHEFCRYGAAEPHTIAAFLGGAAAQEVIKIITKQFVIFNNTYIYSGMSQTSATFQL
The experiment in a line: Inhibition of recombinant NAE (unknown origin) in presence of ATP at Km concentration by HTRF assay. It counts as protein-complex assay.

Experiment [6] has as its target T3, SUMO-activating enzyme (Homo sapiens, UniProt Q9UBT2). The experiment in a line: Inhibition of recombinant SAE (unknown origin) assessed as reduction in transfer of SUMO1 to UBC9 using SUMO1 as a substrate in presence of ATP at Km concentration by HTRF assay. It counts as protein-complex assay. An outline of the steps:
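HTRF transthiolation assay measuring transfer of SUMO1 to UBC9, the E2 for SAE.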

In experiment [7] the target is T2, NEDD8 activating enzyme. The experiment is described as follows: Inhibition of NAE in human HCT116 cells assessed as reduction in conjugation of Nedd8 […] by Western blot analysis. It counts as cell-based, HCT-116. The method in brief: (§1)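 HCT116 cells, quantitative Western blot of E2–UBL conjugates. Read-outs were SUMO–UBC9 for SAE, ubiquitin–[…] for UAE and Nedd-8–[…] for NAE.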

Experiment [8] can be described thus: Inhibition of recombinant UAE (unknown origin) in presence of ATP at Km concentration by HTRF assay. More on the design: species or system Homo sapiens.
The target of experiment [9] is T2, NEDD8 activating enzyme. The experiment in a line: Inhibition of NAE (unknown origin) using Nedd-8 as substrate incubated for 60 mins in presence of ATP and PPi by pyrophosphate exchange assay. It counts as protein-complex assay. An outline of the steps:
(§2)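 Pyrophosphate exchange assay of E1 activity at 1 mM ATP. Substrates were SUMO1 or SUMO2 for SAE, Ub for UAE and Nedd-8 for NAE.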

For experiment [10], the target named is T3, SUMO-activating enzyme. The experiment is described as follows: Inhibition of SAE in human HCT116 cells assessed as reduction in conjugation of SUMO proteins to UBC9 by Western blot analysis. It counts as cell-based, HCT-116. An outline of the steps:
as §1

Experiment [11] has as its target T3, SUMO-activating enzyme. The experiment in a line: Inhibition of SAE (unknown origin) using SUMO2 as substrate incubated for 60 mins in presence of ATP and PPi by pyrophosphate exchange assay. It counts as protein-complex assay. The method in brief:
as §2

The target of experiment [12] is T3, SUMO-activating enzyme. The experiment in a line: Inhibition of SAE (unknown origin) using SUMO1 as substrate incubated for 60 mins in presence of ATP and PPi by pyrophosphate exchange assay. The experiment is classed as protein-complex assay. An outline of the steps: as §2
Experiment [13] can be described thus: Inhibition of UAE in human HCT116 cells assessed as reduction in conjugation of ubiquitin to […] by Western blot analysis. The experiment is classed as cell-based. Conditions: hct-116. An outline of the steps:
as §1

Experiment [14] has as its target T3, SUMO-activating enzyme. The experiment in a line: Inhibition of SAE in human HCT116 cells assessed as reduction in redistribution of SUMO2/3 proteins from nucleus to cytosol incubated for 4 hrs by immunofluorescence assay. It counts as cell-based, HCT-116. The method in brief: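 HCT-116 cells exposed to compound across a concentration range for 4 h, then stained with anti-SUMO2/3 monoclonal antibody. Automated imaging scored the nuclear (inner) to cytoplasmic (outer) SUMO2/3 ratio. IC50 taken from the dose response.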

Experiment [15] in a line: Inhibition of UAE (unknown origin) using Ub as substrate incubated for 60 mins in presence of ATP and PPi by pyrophosphate exchange assay. Details: species or system Homo sapiens. An outline of the steps: as §2

Activity calls are given as the source filed them. The calls are words filed in the database; no cut-off is given here.

T3 sequence (Q9UBE0 whole entry): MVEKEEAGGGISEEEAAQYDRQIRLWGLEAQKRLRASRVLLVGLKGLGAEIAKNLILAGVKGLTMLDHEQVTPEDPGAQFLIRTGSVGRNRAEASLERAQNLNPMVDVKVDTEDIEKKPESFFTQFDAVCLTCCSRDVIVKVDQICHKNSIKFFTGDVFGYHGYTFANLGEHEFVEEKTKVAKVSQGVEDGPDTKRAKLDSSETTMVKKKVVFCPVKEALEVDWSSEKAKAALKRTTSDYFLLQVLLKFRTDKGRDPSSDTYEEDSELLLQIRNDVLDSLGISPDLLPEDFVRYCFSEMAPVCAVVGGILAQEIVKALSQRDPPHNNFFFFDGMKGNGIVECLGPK
T3 sequence (Q9UBT2 whole entry): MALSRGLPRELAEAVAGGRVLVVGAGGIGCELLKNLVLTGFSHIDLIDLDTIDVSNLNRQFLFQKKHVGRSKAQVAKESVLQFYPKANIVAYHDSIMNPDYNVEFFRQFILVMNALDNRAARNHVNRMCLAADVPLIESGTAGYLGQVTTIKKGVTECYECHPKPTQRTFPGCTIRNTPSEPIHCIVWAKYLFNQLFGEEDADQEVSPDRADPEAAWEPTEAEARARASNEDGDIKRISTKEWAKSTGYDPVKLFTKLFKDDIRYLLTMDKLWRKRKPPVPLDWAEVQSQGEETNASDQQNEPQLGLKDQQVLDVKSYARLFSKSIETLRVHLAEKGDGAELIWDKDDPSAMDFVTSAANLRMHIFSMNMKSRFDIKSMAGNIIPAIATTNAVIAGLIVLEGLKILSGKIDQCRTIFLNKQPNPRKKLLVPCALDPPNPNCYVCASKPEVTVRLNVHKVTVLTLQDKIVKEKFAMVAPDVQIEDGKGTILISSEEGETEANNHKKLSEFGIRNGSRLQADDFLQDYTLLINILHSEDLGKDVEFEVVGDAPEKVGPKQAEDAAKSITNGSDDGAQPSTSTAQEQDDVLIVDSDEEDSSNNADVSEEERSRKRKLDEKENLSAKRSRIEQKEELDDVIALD

Consider `Cc1sc(C(=O)c2cncnc2N[C@@H]2C[C@H](COS(N)(=O)=O)[C@@H](O)C2)cc1C1OCCc2ccc(Cl)cc21` (stereo in doubt), for which the result in experiment [1] and in [4] was Active. The inhibition entry in experiment [2] and in [3] was “Active” in each case.

On to `NS(=O)(=O)OC[C@H]1C[C@@H](Nc2ncncc2C(=O)c2ccn(Cc3ccccc3)n2)[C@H](O)[C@@H]1O`, for which the IC50 in experiment [5] stood at 29 nM; in experiment [6] it was 1 nM; in experiment [7], 1400 nM; in [8], 58 nM; in [9] it was 300 nM; in experiment [10] it was 6 nM. For the same compound, the IC50 in experiment [11] worked out at 50 nM; in experiment [12], 6 nM; in experiment [13], 410 nM; in experiment [14] it was 26 nM; in experiment [15], 1100 nM.
